# Most compounds without a hit are left out; they make up all but 2.9% or so of the library.
# DNA FID counter: displaces DNA intercalator in HCV helicase counter-screen; inhibition, % at 7.9 µM; 290,000 tested, 0.17% active; AID 1845; DNA fluorescent intercalator displacement, fluorescence; in the data active means inhibition above about 37%;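 further: 0% = vehicle and 100% = reference compound; higher means more ethidium bromide displaced from hairpin DNA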
# SUMO HTRF inh: SUMOylation inhibition. HTRF SUMOylation assay, SAE1/SAE2 + UBC9, in vitro. inhibition, % at 35 µM. P63279. 290,000 tested, 0.36% active; in the data active means inhibition above about 50%, passing the limit was not always enough
# Target sequence (P63279 whole entry, looked up): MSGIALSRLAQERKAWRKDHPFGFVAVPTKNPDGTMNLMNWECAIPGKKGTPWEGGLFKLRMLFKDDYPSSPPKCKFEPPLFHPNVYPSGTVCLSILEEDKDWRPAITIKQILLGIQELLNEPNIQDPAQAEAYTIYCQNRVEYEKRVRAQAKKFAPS
# Mot1-301 SUMO: inhibitors of SUMOylation pathway: yeast Mot1-301 growth rescue; AID 2716; growth rescue, % at 18.8 µM; S. cerevisiae Mot1-301 growth rescue, ATP luminescence, 38.5C; percent above DMSO median, 100 means doubled; 320,000 tested, 1% active;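 active means every valid replicate shows activation above 250% relative to neutral control wells; inactive means the rest, any valid replicate at or below 250%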;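 further: OY570 slx delta 5 strain wells were the positive control but not used for scaling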
# VIM-2 inh: blocks Pseudomonas aeruginosa VIM-2 metallo-beta-lactamase; purified VIM-2, nitrocefin hydrolysis, epi-absorbance fluorescence; 290,000 tested, 0.89% active; inhibition, % at 5.6 µM;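 active means inhibition above the mean of all tested compounds plus 3 SD, cutoff set per screening run, cut at about 7.5% in these data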;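 further: red hydrolysis product quenches plate fluorescence so inhibitors raise well fluorescence; 0% = enzyme with DMSO and 100% = DMSO without enzyme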
# NALP1 yeast inh: inhibitors of NALP1 inflammasome in yeast. inhibition, % at 10 µM. 280,000 tested, 0.61% active. S. cerevisiae NALP1/ASC/caspase-1 growth, X-gal OD620, 72 h; in the data active means inhibition mostly above about 24%, no sharp cut-off; inactive means mostly below about 32%
# IMP-1 inhibitor: blocks Pseudomonas aeruginosa IMP-1 metallo-beta-lactamase; purified IMP-1, nitrocefin hydrolysis, epi-absorbance fluorescence; inhibition, % at 5.6 µM; 290,000 tested, 0.45% active;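 active means inhibition above the mean plus 3 SD of all compounds in the same screening run, cut at about 4.5% in these data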;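 further: 0% = IMP-1 with DMSO and 100% = DMSO wells lacking enzyme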
#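 System: purified recombinant IMP-1 beta-lactamase. Medium: Zinc- and detergent-supplemented HEPES buffer, pH 7.1. Compound: one 5.6 µM dose […]. Schedule: 15 min preincubation plus 25 min reaction at 25 °C. Technique: Epi-absorbance fluorescence, 480 nm excitation, 530 nm emission.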
# VIM-2 inh confirm: VIM-2 inhibition, confirmation assay. shares compounds with IMP-1 inhibitor. purified VIM-2 enzyme, nitrocefin absorbance. inhibition, % at 5.6 µM. 200 tested, 73% active; in the data active means inhibition above about 8%;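 further: 0% = enzyme with vehicle and 100% = no enzyme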
# TEM-1 inh 2: blocks E. coli TEM-1 beta-lactamase, VIM-2 IMP-1 counter-screen; shares compounds with IMP-1 inhibitor; AID 2184; nitrocefin absorbance inhibition; 200 tested, 50% active; inhibition, % at 5.6 µM; in the data active means inhibition above about 0.66%
# Target sequence (P62593 whole entry, looked up): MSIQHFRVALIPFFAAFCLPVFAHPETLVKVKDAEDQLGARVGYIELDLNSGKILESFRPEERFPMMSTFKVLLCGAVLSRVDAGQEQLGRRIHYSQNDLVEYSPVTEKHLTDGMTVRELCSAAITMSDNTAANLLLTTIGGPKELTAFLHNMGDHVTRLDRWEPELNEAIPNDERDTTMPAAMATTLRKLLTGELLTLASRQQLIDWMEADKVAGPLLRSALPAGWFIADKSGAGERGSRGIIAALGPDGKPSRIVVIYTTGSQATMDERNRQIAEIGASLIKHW
# IMP-1 confirm: confirmation of P. aeruginosa IMP-1 metallo-beta-lactamase inhibitors. shares compounds with IMP-1 inhibitor. purified IMP-1 enzyme, absorbance substrate hydrolysis. inhibition, % at 5.6 µM. 200 tested, 60% active; in the data active means inhibition above about 4.9%;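 further: 0% = enzyme with vehicle and 100% = vehicle without enzyme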
# Starred values were filed as active, the others as inactive; . = no result given.
SMILES,DNA FID counter,SUMO HTRF inh,Mot1-301 SUMO,VIM-2 inh,NALP1 yeast inh,IMP-1 inhibitor,VIM-2 inh confirm,TEM-1 inh 2,IMP-1 confirm
Cc1nn(-c2ccccc2)c(Cl)c1/C=C(\CC(=O)O)c1nc2ccccc2s1,-44,13,-19,24*,-2,8.4*,37*,-5,5.5*
CCOc1ccc(-c2cc(C(=O)NCCCn3ccnc3)c3cc(Br)ccc3n2)cc1,24,4,26,17*,7,33*,21*,-2,41*
Cc1ccc(S(=O)(=O)Nc2cc(C(=O)NCCN(C)C)ccc2N2CCCC2)cc1,30,8,9,0,26,1,.,.,.
Nc1ccc2oc(-c3cccc4ccccc34)nc2c1,-3,33,17,1,-6,-1,.,.,.
COc1cc(/C=N/O)ccc1Oc1cnccn1,-2,2,10,-1,3,-5,.,.,.
CC1CCCN(C(=O)C2(NC(=O)Nc3cccc(F)c3)CCCCC2)C1 (centres undefined),9,-3,-13,0,-3,0,.,.,.
O=C(O)C1Sc2[nH]c(=O)sc2C2c3ccc(O)cc3OC(=O)C12 (centres undefined),1,39,161,7.9*,-23,8.6*,5,-5,4
O=C(O)C(Cc1ccccc1)N1C(=O)c2ccccc2C1=O (centres undefined),-7,-6,112,-4,1,0,.,.,.
O=C1NC[C@H](Cc2ccc(O)cc2)N(CCc2cccc3ccccc23)C1=O,.,16,-7,.,.,.,.,.,.
Cc1nn(C)c(C)c1N1C(=O)c2cccc3c(N)ccc(c23)C1=O,-12,46,8,31*,34,35*,42*,55*,38*
COc1ccc(/C(C)=N/NC(=O)c2nnn(-c3nonc3N)c2-c2ccccc2)cc1,-18,6,0,12*,16,19*,15*,-2,18*
NCC(=O)Nc1ccc(Cl)cc1C(=O)c1ccc[nH]1,-2,-2,.,-3,1,-2,.,.,.
C=CC#CC[N+]1(CC#Cc2ccccc2)CCOCC1,4,20,.,20*,-6,20*,34*,-5,-3
CC(OC(=O)c1c2c(nc3ccccc13)/C(=C\c1ccc3c(c1)OCO3)CCC2)C(=O)Nc1ccc(S(N)(=O)=O)cc1 (centres undefined),-6,27,.,18*,20,13*,15*,29*,10*
CCCCCCCC[n+]1cccc2c3ccccc3ccc21,13,17,-6,1,11,-1,.,.,.
c1nc(NCCN2CCOCC2)c2sc3nc(N4CCOCC4)c4c(c3c2n1)CCC4,3,23,18,9.5*,2,7.6*,16*,-4,-1
CC(=O)N/C(=C\c1ccc(Cl)cc1)C(=O)O,0,18,-6,-2,40,-1,.,.,.
Cc1cccc(C)c1NC(=O)COC(=O)c1c2c(nc3ccccc13)/C(=C\c1ccc3c(c1)OCO3)CCC2,-13,47,86,20*,9,17*,0,-4,-1
Cc1nn(-c2ccc(F)cc2)c(Cl)c1/C=C(\CC(=O)O)c1nc2ccccc2s1,-34,18,15,32*,6,7.9*,34*,-2,1
CC(C)(C)NC(=S)N/N=C/c1cccnc1,-4,15,2,-3,.,-2,.,.,.
CC(C)(C)c1ccc(-c2c(C(=O)O)c(C(=O)O)c3n2CSC3)cc1,-3,17,30,20*,-4,20*,17*,-5,12*
OC1O[C@H](c2ccc3c(c2)OCO3)[C@H]2CO[C@H](c3ccc4c(c3)OCO4)[C@@H]12 (some centres undefined),.,6,3,.,11,.,.,.,.
O=C(c1cn(-c2ccccc2)nc1-c1ccccc1)N1CCOCC1,-19,24,5,-1,18,-3,.,.,.

# Assay outcomes as filed in PubChem.
